Measurements published in ChEMBL document CHEMBL3120086, “Bioactive compounds from Vitex leptobotrys” (J Nat Prod, 2014).

Key:
[1] = system: Human immunodeficiency virus 1; test: Antiviral activity against HIV-1 3B/H9 infected in human HOG.R5 cells transfected with HIV1 LTR-GFP assessed as inhibition of viral replication at 10 ug/ml by fluorescence analysis; format: functional; conditions: Human immunodeficiency virus 1, 3B
[2] = system: Human immunodeficiency virus 1; test: Antiviral activity against HIV-1 3B/H9 infected in human HOG.R5 cells transfected with HIV1 LTR-GFP assessed as inhibition of viral replication at 15.9 uM by fluorescence analysis; format: functional; conditions: Human immunodeficiency virus 1, 3B
[3] = system: Human immunodeficiency virus 1; test: Antiviral activity against HIV-1 3B/H9 infected in human HOG.R5 cells transfected with HIV1 LTR-GFP assessed as inhibition of viral replication by fluorescence analysis; format: functional, organism-based; conditions: Human immunodeficiency virus 1, 3B
[4] = Selectivity index, ratio of cytotoxicity towards human Akata cells to EC50 for EBV infected in human Akata cells; format: toxicity, cell-based; conditions: read-out: Selectivity Index
Human gammaherpesvirus 4 = test: Antiviral activity against EBV infected in human Akata cells by DNA hybridization assay; format: functional, organism-based; conditions: human gammaherpesvirus 4, Akata
In short: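 Under an NIAID agreement, testing was done at Southern Research Institute as part of a 21-virus panel. EBV activity was assessed in Akata cells by DNA hybridization, and EC50 values were derived.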

[5] = Cytotoxicity against human HOG.R5 cells infected with HIV-1 3B; format: cell-based
In short: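 Cytotoxicity was run in parallel with the anti-HIV assay, in the same GFP-reporter HOG·R5 line (HOS cells expressing CD4/CCR5). Cell-growth inhibition of the host cells was measured.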

SMILES | inhibition at 10 µg/mL [1] [%] | inhibition at 15.9 µM [2] [%] | IC50 [3] [µM] | selectivity ratio [4] | EC50 (Human gammaherpesvirus 4) [µM] | CC50 [5] [µM]
C=Cc1c(C)c2cc3nc(c4c5[nH]c(cc6nc(cc1[nH]2)C(C)=C6CC)c(C)c5C(=O)[C@@H]4C(=O)OC)[C@@H](CCC(=O)O)[C@@H]3C [PHEOPHORBIDE A] | 80 | – | – | – | – | –
COc1cc(OC)c(C(=O)/C=C/c2ccc(O)cc2)c(OC)c1 | – | 77 | < 15.2 | 3.5 | 15 | 24.4
O[C@]12CO[C@@H](c3ccc4c(c3)OCO4)[C@@]1(O)CO[C@@H]2c1ccc2c(c1)OCO2 | – | – | – | 1.2 | 67 | –
